Test results from ChEMBL document CHEMBL4028805, “Phenylthiazole Antibacterial Agents Targeting Cell Wall Synthesis Exhibit Potent Activity in Vitro and in Vivo against Vancomycin-Resistant Enterococci” (J Med Chem, 2017).
In brackets after ≈: the same amount, converted by molar mass. Activity calls are given as the source filed them.

Legend:
[1] = system: Pseudomonas aeruginosa; test: Antibacterial activity against Pseudomonas aeruginosa ATCC 15442 after 18 to 22 hrs in presence of 1/4 times MIC colistin by broth microdilution method; type: functional
In short: (§1)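 Broth microdilution per CLSI guidelines. Gram-negatives grown in TSB. Each strain tested alone and again with colistin at ¼ × MIC to permeabilize the outer membrane. Plates incubated at 37 °C for 18–22 h. MIC read as the lowest concentration showing no visible growth.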

[2] = system: Escherichia coli; test: Antibacterial activity against Escherichia coli 1411 harboring delta-acrAB after 18 to 22 hrs in absence of colistin by broth microdilution method; type: functional
[3] = system: Escherichia coli; test: Antibacterial activity against Escherichia coli 1411 after 18 to 22 hrs in absence of colistin by broth microdilution method; type: functional; in short: as §1
[4] = system: Escherichia coli; test: Antibacterial activity against Escherichia coli O157:H7 ATCC 35150 after 18 to 22 hrs in absence of colistin by broth microdilution method; type: functional
[5] = system: Escherichia coli; test: Antibacterial activity against tolC deficient Escherichia coli assessed as formation of spheroplasts at 25 ug/ml after 2 hrs in presence of sucrose by FM4-64/DAPI/SYTOX green staining-based deconvolution microscopic analysis; type: functional
[6] = Inhibition of Escherichia coli UPPS using IPP and FPP as substrate preincubated for 30 mins followed by substrate addition measured after 20 mins by malachite green phosphate assay
In short: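 Purified E. coli UPPS preincubated 30 min at room temperature with inhibitor (200 to 0.2 μM) in 100 mM HEPES, 50 mM NaCl, 0.5 mM MgCl2, 0.02% DDM, pH 7.5. Then 10 μM IPP and FPP added with 0.375 U/mL inorganic phosphatase. Phosphate read by malachite green at 620 nm. IC50 from dose-response curves.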

[7] = system: Enterococcus faecalis; test: Inhibition of UPPP-mediated peptidoglycan biosynthesis in Enterococcus faecalis NR-31975 assessed as accumulation of UDP-N-acetylmuramyl-pentapeptide at 10 times MIC after 30 mins by HPLC-MS analysis
In short: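 Pellets boiled 30 min. UDP-N-acetylmuramyl-pentapeptide measured by HPLC-TOF MS on a phenyl column, 5–20% acetonitrile/0.1% formic acid gradient, positive ESI.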

[8] = system: Staphylococcus aureus; test: Antibacterial against Methicillin-Resistant Staphylococcus aureus after 18 to 20 hrs by broth microdilution method; type: functional
[9] = system: Enterococcus faecalis; test: Antibacterial activity against vancomycin-resistant Enterococcus faecalis HM-201 infected in Caenorhabditis elegans AU37 assessed as reduction in bacterial burden at 20 ug/ml after 18 hrs by CFU-based […] analysis relative to control; type: functional; parameters: scale not given: the % may be the effect or the level left
In short: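 C. elegans AU37 adults infected on an E. faecalis HM-201 lawn for 2 h, washed in M9, 20–25 worms per well. Treated in triplicate with 20 μg/mL, with water as negative control. Worms washed, lysed with silicon carbide by vortexing, diluted serially and plated on TSA with 50 μg/mL gentamicin. CFU counted after 18 h at 37 °C and expressed as % reduction versus untreated worms.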

[10] = system: HRT-18 cell line; test: Cytotoxicity against human HRT18 cells assessed as reduction in cell viability up to 20 ug/ml after 2 hrs by MTS assay; type: cell-based; conditions: hrt-18, 2 h
In short: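 HRT-18 cells maintained in RPMI-1640 with 10% fetal horse serum at 37 °C, 5% CO2. Exposed to 5, 10, 20 or 40 μg/mL for 2 or 24 h, then MTS added and absorbance read at 490 nm. Viability expressed relative to untreated cells, n ≥ 3, one-way ANOVA with Dunnett's test.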

[11] = system: Bacillus subtilis; test: Antibacterial activity against Bacillus subtilis assessed as pool of membranes at 5 times MIC after 2 hrs in presence of methylsulfonyl methane by phase contrast microscopic analysis; type: functional
In short: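 B. subtilis grown in LB at 37 °C to OD600 ~0.2, then treated at 5 × MIC with MSM for osmotic stabilisation. At 2 h, stained with FM 4-64 (1 μg/mL), DAPI (1 μg/mL) and SYTOX Green (1 μg/mL). Imaged by deconvolution fluorescence and phase contrast microscopy.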

[12] = system: Enterococcus faecalis; test: Antibacterial activity against vancomycin-resistant Enterococcus faecalis ATCC 51299 assessed as ratio of MIC after and before 6 serial passages measured after 18 hrs by broth microdillution method; type: functional
In short: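 Multi-step selection over 14 passages in two weeks. McFarland 0.5 inoculum diluted 1:300 in TSB (E. faecalis) or BHI (E. faecium) to 1 × 10^5 CFU/mL. Each passage reinoculated at ~5 × 10^5 CFU/mL from the sub-inhibitory well of the previous plate. Compounds serially diluted in triplicate, incubated ≥18 h at 37 °C, MIC read visually. Resistance defined as >4-fold MIC rise.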

[13] = system: Enterococcus faecalis; test: Synergistic antimicrobial activity against Enterococcus faecalis ATCC 51299 after 20 hrs in presence of linezolid by checkerboard assay; type: functional
In short: (§2)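 Checkerboard in TSB with a starting inoculum of 1×10^5 CFU/mL. Compound and antibiotic diluted from 2× or 4× MIC along perpendicular axes. Incubated 20 h at 37 °C. ΣFIC calculated: ≤0.5 synergy, >0.5 to <2 additive, 2–4 indifference, >4 antagonism.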

[14] = system: Enterococcus faecalis; test: Synergistic antimicrobial activity against Enterococcus faecalis ATCC 49533 after 20 hrs in presence of ciprofloxacin by checkerboard assay; type: functional; in short: as §2
[15] = system: Pseudomonas aeruginosa; test: Antibacterial activity against Pseudomonas aeruginosa ATCC 15442 after 18 to 22 hrs in absence of colistin by broth microdilution method; type: functional
[16] = system: Enterococcus faecalis; test: Potentiation of vancomycin-induced antibacterial activity against Enterococcus faecalis HM-201 assessed as fold reduction in vancomycin MIC preincubated for 30 mins followed by vancomycin addition measured after 18 to 21 hrs; type: functional
In short: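 VRE suspensions at 5×10^5 CFU/mL preincubated with compound at ½ × MIC for 30 min at room temperature. […] Fold reduction calculated as vancomycin MIC alone over MIC in combination.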

[17] = system: Enterococcus faecalis; test: Synergistic antimicrobial activity against Enterococcus faecalis ATCC 51299 after 20 hrs in presence of ampicillin by checkerboard assay; type: functional; in short: as §2
[18] = system: Escherichia coli; test: Antibacterial activity against tolC deficient Escherichia coli assessed as cell lysis at 25 ug/ml after 30 mins in presence of sucrose by FM4-64/DAPI/SYTOX Green staining-based deconvolution microscopic analysis; type: functional
[19] = system: Enterococcus faecium; test: Antibacterial activity against vancomycin-resistant Enterococcus faecium clinical isolates after 18 to 22 hrs by broth microdilution method; type: functional
In short: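 CLSI broth microdilution against panels of enterococcal isolates. E. faecalis grown in TSB, E. faecium in BHI, 37 °C for 18–22 h. MIC is the lowest concentration without visible growth. MIC50 is the value inhibiting 50% of isolates in each group.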

[20] = system: Enterococcus faecium; test: Bactericidal activity against vancomycin-resistant Enterococcus faecium ATCC 700221 at 4 times MIC after 2 hrs by time-kill assay; type: functional
In short: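 Late-log cells diluted to ~5 × 10^6 CFU/mL and exposed in triplicate to 4 × MIC, in TSB (E. faecalis HM-201) or BHI (E. faecium ATCC 700221) at 37 °C. Sampled at 0, 2, 4, 6, 8, 10, 12 and 24 h, diluted serially in PBS and plated on TSA or BHI agar. CFU/mL counted after 18–22 h. DMSO served as negative control.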

What does the source list for `CCCCc1ccc(-c2nc(C)c(/C(C)=N/NC(=N)N)s2)cc1`?
MIC [1]: 1 µg/mL; MIC [2]: 4 µg/mL (≈ 12.1 µM); MIC [3]: 64 µg/mL (≈ 194 µM); MIC [4]: 16 µg/mL (≈ 48.6 µM); Activity [5]: Active; IC50 [6]: 19 µM; inhibition [7]: Active; MIC [8]: 1.3 to 5.6 µg/mL (≈ 3.95 to 17 µM); Activity [9]: 89%; Activity [10]: Non-Toxic; Activity [11]: Active; Ratio [12]: 1; fractional inhibitory concentration index (FICI) [13]: 2; fractional inhibitory concentration index (FICI) [14]: 0.63 - 1; MIC [15]: 64 µg/mL (≈ 194 µM); Activity [16]: inactive; fractional inhibitory concentration index (FICI) [17]: 3; Activity [18]: Active; MIC50 [19]: 2 µg/mL (≈ 6.07 µM); Activity [20]: Active
